{
  "source": "paper PMC9722545",
  "about": "(Structure (London, England : 1993), 2022)",
  "key": {"CDK7": {"tested_on": "CDK7", "conditions": "KINOMEscan panel of CDKs; ref Lin et al., 2019; cited from earlier work"}, "[1]": {"target": "CDK2-cyclin A Ala144Gly (A144G) (Homo sapiens, UniProt P24941, A144G)", "experiment": "ITC binding of OTS964 to CDK2 Ala144Gly-cyclin A"}, "CDK11 Met160Phe (M160F)": {"target": "CDK11 Met160Phe (M160F) (Homo sapiens, UniProt P21127, M516F)", "sequence (P21127 428-736 M516F)": "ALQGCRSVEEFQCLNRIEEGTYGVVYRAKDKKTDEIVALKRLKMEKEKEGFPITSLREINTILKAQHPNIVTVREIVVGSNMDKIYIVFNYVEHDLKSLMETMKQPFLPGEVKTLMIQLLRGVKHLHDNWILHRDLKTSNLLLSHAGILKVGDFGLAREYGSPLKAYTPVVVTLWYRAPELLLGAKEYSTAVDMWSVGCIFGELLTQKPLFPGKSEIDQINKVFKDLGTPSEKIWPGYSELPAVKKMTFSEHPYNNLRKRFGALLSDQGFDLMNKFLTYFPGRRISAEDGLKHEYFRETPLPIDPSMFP", "experiment": "ITC binding of OTS964 to CDK11 Met160Phe"}, "CDK2 Wild-type": {"target": "CDK2 Wild-type (Homo sapiens, UniProt P24941)", "experiment": "ITC binding of OTS964 to CDK2 wild-type", "how_it_was_run": "(§1)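 Human CDK2 (res. 1–298, wild-type or point mutant) is expressed as a GST-PreScission fusion with yeast CAK1 in E. coli BL21(DE3), then tag-cleaved and gel-filtered, with no cyclin. ITC at 25°C in 25 mM HEPES pH 7.5, 250 mM NaCl, 1 mM DTT, 2.0% DMSO: 2250 μM test compound into 150 μM kinase, 38×1 μL injections 180 s apart.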"}, "CDK11 Gly223Ser": {"target": "CDK11 Gly223Ser (Homo sapiens, UniProt P21127, G579S)", "sequence (P21127 428-736 G579S)": "as the sequence (P21127 428-736 M516F) above, with F89M, G152S counted along it", "experiment": "ITC binding of OTS964 to CDK11 Gly223Ser"}, "CDK11 Glu89Gly (E89G)": {"target": "CDK11 Glu89Gly (E89G) (Homo sapiens, UniProt P21127, E445G)", "sequence (P21127 428-736 E445G)": "as the sequence (P21127 428-736 M516F) above, with E18G, F89M counted along it", "experiment": "ITC binding of OTS964 to CDK11 Glu89Gly"}, "[2]": {"target": "CDK2-cyclin A Gly11Glu (G11E) (Homo sapiens, UniProt P24941, G11E)", "experiment": "ITC binding of OTS964 to CDK2 Gly11Glu-cyclin A"}, "[3]": {"tested_on": "tumor cell lines harbouring FBXW7−/− mutations", "conditions": "FBXW7−/− versus FBXW7 wild-type tumor cell lines; ref O’Brien et al. (2022); cited from earlier work"}, "CDK2-cyclin A Wild-type": {"target": "CDK2-cyclin A Wild-type (Homo sapiens, UniProt P24941)", "experiment": "ITC binding of OTS964 to CDK2-cyclin A wild-type", "conditions": "for Kd: mean ± SD"}, "[4]": {"target": "CDK11 Wild-type (CDK11B residues 72–380) (Homo sapiens, UniProt P21127)", "sequence (P21127 428-736)": "as the sequence (P21127 428-736 M516F) above, with F89M counted along it", "experiment": "ITC binding of OTS964 to CDK11 wild-type"}, "CDK11 G223A/E89G/M160F": {"target": "CDK11 G223A/E89G/M160F (Homo sapiens, UniProt P21127, E445G/G579A/M516F)", "sequence (P21127 428-736 E445G/M516F/G579A)": "as the sequence (P21127 428-736 M516F) above, with E18G, G152A counted along it", "experiment": "ITC binding of OTS964 to CDK11 triple mutant"}, "[5]": {"target": "CDK2-cyclin A Phe80Met (F80M) (Homo sapiens, UniProt P24941, F80M)", "experiment": "ITC binding of OTS964 to CDK2 Phe80Met-cyclin A"}, "CDK2 Ala144Gly (A144G)": {"target": "CDK2 Ala144Gly (A144G) (Homo sapiens, UniProt P24941, A144G)", "experiment": "ITC binding of OTS964 to CDK2 Ala144Gly", "how_it_was_run": "as §1"}, "other CDKs": {"tested_on": "other CDKs", "conditions": "ref Lin et al., 2019, cited from earlier work"}, "CDK2 Gly11Glu (G11E)": {"target": "CDK2 Gly11Glu (G11E) (Homo sapiens, UniProt P24941, G11E)", "experiment": "ITC binding of OTS964 to CDK2 Gly11Glu", "how_it_was_run": "as §1"}, "CDK11 Gly223Ala (G223A)": {"target": "CDK11 Gly223Ala (G223A) (Homo sapiens, UniProt P21127, G579A)", "sequence (P21127 428-736 G579A)": "as the sequence (P21127 428-736 M516F) above, with F89M, G152A counted along it", "experiment": "ITC binding of OTS964 to CDK11 Gly223Ala"}, "CDK2 Phe80Met (F80M)": {"target": "CDK2 Phe80Met (F80M) (Homo sapiens, UniProt P24941, F80M)", "experiment": "ITC binding of OTS964 to CDK2 Phe80Met", "how_it_was_run": "as §1"}, "CDK2 and CDK1": {"tested_on": "CDK2 and CDK1", "conditions": "no cyclins present; ref Wood et al., 2019; cited from earlier work"}, "[6]": {"conditions": "ITC, CDK2 Ala144Gly with cyclin A"}, "[7]": {"conditions": "ITC, CDK2 Gly11Glu with cyclin A"}, "[8]": {"conditions": "ITC, CDK2 wild-type with cyclin A"}, "[9]": {"conditions": "ITC, CDK2 Phe80Met with cyclin A"}},
  "data": [
    {"compound": "Cc1cc(O)c(-c2ccc(C(C)CN(C)C)cc2)c2c1[nH]c(=O)c1sccc12", "note": "(stereo not drawn) [OTS964]", "values": [
      {"measurement": "more potent against CDK11 than against CDK7", "setting": "CDK7", "value": 10, "unit": "X"},
      {"measurement": "Kd", "setting": "[1]", "value": "3030 ± 150", "unit": "nM"},
      {"measurement": "N (sites)", "setting": "[1]; ITC, 25°C, CDK2 Ala144Gly with cyclin A", "value": 1.04, "unit": "sites"},
      {"measurement": "ΔH", "setting": "[1]; [6]", "value": "-6.92 ± 0.01", "unit": "kcal/mol"},
      {"measurement": "ΔS", "setting": "[1]; [6]", "value": "2.04 ± 0.11", "unit": "cal/mol/K"},
      {"measurement": "ΔG", "setting": "[1]; ITC, CDK2 Ala144Gly with cyclin A, ΔG = ΔH − TΔS", "value": "-7.53 ± 0.03", "unit": "kcal/mol"},
      {"measurement": "Kd", "setting": "CDK11 Met160Phe (M160F)", "value": "556 ± 26", "unit": "nM"},
      {"measurement": "Kd", "setting": "CDK2 Wild-type", "value": "16300 ± 1700", "unit": "nM"},
      {"measurement": "weaker binding than monomeric CDK11", "setting": "CDK2 Wild-type; ITC KD, CDK2 without cyclin vs monomeric CDK11", "value": "~ 250 fold"},
      {"measurement": "N (sites)", "setting": "CDK2 Wild-type; ITC, 25°C, CDK2 wild-type, no cyclin", "value": 0.704, "unit": "sites"},
      {"measurement": "ΔH", "setting": "CDK2 Wild-type; ITC, CDK2 wild-type, no cyclin", "value": "-9.12 ± 0.60", "unit": "kcal/mol"},
      {"measurement": "ΔS", "setting": "CDK2 Wild-type; ITC, CDK2 wild-type, no cyclin", "value": "−8.66 ± 1.80", "unit": "cal/mol/K"},
      {"measurement": "ΔG", "setting": "CDK2 Wild-type; ITC, CDK2 wild-type, no cyclin, ΔG = ΔH − TΔS", "value": "-6.54 ± 0.06", "unit": "kcal/mol"},
      {"measurement": "Kd", "setting": "CDK11 Gly223Ser", "value": "853 ± 56", "unit": "nM"},
      {"measurement": "Kd", "setting": "CDK11 Glu89Gly (E89G)", "value": "50.9 ± 3.3", "unit": "nM"},
      {"measurement": "Kd", "setting": "[2]", "value": "621 ± 16", "unit": "nM"},
      {"measurement": "N (sites)", "setting": "[2]; ITC, 25°C, CDK2 Gly11Glu with cyclin A", "value": 1.16, "unit": "sites"},
      {"measurement": "ΔH", "setting": "[2]; [7]", "value": "-7.13 ± 0.21", "unit": "kcal/mol"},
      {"measurement": "ΔS", "setting": "[2]; [7]", "value": "4.48 ± 0.76", "unit": "cal/mol/K"},
      {"measurement": "ΔG", "setting": "[2]; ITC, CDK2 Gly11Glu with cyclin A, ΔG = ΔH − TΔS", "value": "-8.47 ± 0.02", "unit": "kcal/mol"},
      {"measurement": "sensitivity to OTS964 treatment", "setting": "[3]", "value": "more sensitive"},
      {"measurement": "enhancement of binding of CDK2 to OTS964 in the presence versus absence of cyclin A", "setting": "CDK2-cyclin A Wild-type; ITC KD", "value": 7, "unit": "fold"},
      {"measurement": "N (sites)", "setting": "CDK2-cyclin A Wild-type; ITC, 25°C, CDK2 wild-type with cyclin A", "value": 1.00, "unit": "sites"},
      {"measurement": "ΔH", "setting": "CDK2-cyclin A Wild-type; [8]", "value": "-8.64 ± 1.06", "unit": "kcal/mol"},
      {"measurement": "ΔS", "setting": "CDK2-cyclin A Wild-type; [8]", "value": "−2.64 ± 2.99", "unit": "cal/mol/K"},
      {"measurement": "ΔG", "setting": "CDK2-cyclin A Wild-type; ITC, CDK2 wild-type with cyclin A, ΔG = ΔH − TΔS", "value": "-7.85 ± 0.18", "unit": "kcal/mol"},
      {"measurement": "Kd", "setting": "CDK2-cyclin A Wild-type; ITC, 25°C, CDK2 wild-type with cyclin A, n=2", "value": "1820 ± 500", "unit": "nM"},
      {"measurement": "Kd", "setting": "CDK2-cyclin A Wild-type; ITC, CDK2 in the presence of cyclin A", "value": "1800 ± 500", "unit": "nM"},
      {"measurement": "Kd", "setting": "[4]", "value": "65.4 ± 18", "unit": "nM"},
      {"measurement": "Kd", "setting": "CDK11 G223A/E89G/M160F", "value": "320 ± 66", "unit": "nM"},
      {"measurement": "Kd", "setting": "[5]", "value": "4980 ± 440", "unit": "nM"},
      {"measurement": "N (sites)", "setting": "[5]; ITC, 25°C, CDK2 Phe80Met with cyclin A", "value": 1.28, "unit": "sites"},
      {"measurement": "ΔH", "setting": "[5]; [9]", "value": "-9.69 ± 0.08", "unit": "kcal/mol"},
      {"measurement": "ΔS", "setting": "[5]; [9]", "value": "−8.23 ± 0.44", "unit": "cal/mol/K"},
      {"measurement": "ΔG", "setting": "[5]; ITC, CDK2 Phe80Met with cyclin A, ΔG = ΔH − TΔS", "value": "-7.24 ± 0.05", "unit": "kcal/mol"},
      {"measurement": "Kd", "setting": "CDK2 Ala144Gly (A144G)", "value": "16000 ± 4600", "unit": "nM"},
      {"measurement": "N (sites)", "setting": "CDK2 Ala144Gly (A144G); ITC, 25°C, CDK2 Ala144Gly, no cyclin", "value": 0.554, "unit": "sites"},
      {"measurement": "ΔH", "setting": "CDK2 Ala144Gly (A144G); ITC, CDK2 Ala144Gly, no cyclin", "value": "-10.6 ± 1.2", "unit": "kcal/mol"},
      {"measurement": "ΔS", "setting": "CDK2 Ala144Gly (A144G); ITC, CDK2 Ala144Gly, no cyclin", "value": "−13.4 ± 4.5", "unit": "cal/mol/K"},
      {"measurement": "ΔG", "setting": "CDK2 Ala144Gly (A144G); ITC, CDK2 Ala144Gly, no cyclin, ΔG = ΔH − TΔS", "value": "-6.56 ± 0.17", "unit": "kcal/mol"},
      {"measurement": "binding to other CDKs tested", "setting": "other CDKs; KINOMEscan panel of CDKs", "value": "no apparent binding"},
      {"measurement": "Kd", "setting": "other CDKs; other CDKs", "value": "> 3000", "unit": "nM"},
      {"measurement": "higher affinity for CDK11 than other CDKs", "setting": "other CDKs", "value": "at least 75 fold"},
      {"measurement": "Kd", "setting": "CDK2 Gly11Glu (G11E)", "value": "6820 ± 530", "unit": "nM"},
      {"measurement": "N (sites)", "setting": "CDK2 Gly11Glu (G11E); ITC, 25°C, CDK2 Gly11Glu, no cyclin", "value": 0.866, "unit": "sites"},
      {"measurement": "ΔH", "setting": "CDK2 Gly11Glu (G11E); ITC, CDK2 Gly11Glu, no cyclin", "value": "-9.45 ± 0.32", "unit": "kcal/mol"},
      {"measurement": "ΔS", "setting": "CDK2 Gly11Glu (G11E); ITC, CDK2 Gly11Glu, no cyclin", "value": "−8.05 ± 1.23", "unit": "cal/mol/K"},
      {"measurement": "ΔG", "setting": "CDK2 Gly11Glu (G11E); ITC, CDK2 Gly11Glu, no cyclin, ΔG = ΔH − TΔS", "value": "-7.05 ± 0.05", "unit": "kcal/mol"},
      {"measurement": "Kd", "setting": "CDK11 Gly223Ala (G223A)", "value": "31.7 ± 13.8", "unit": "nM"},
      {"measurement": "Kd", "setting": "CDK2 Phe80Met (F80M)", "value": "32400 ± 1900", "unit": "nM"},
      {"measurement": "N (sites)", "setting": "CDK2 Phe80Met (F80M); ITC, 25°C, CDK2 Phe80Met, no cyclin", "value": 0.804, "unit": "sites"},
      {"measurement": "ΔS", "setting": "CDK2 Phe80Met (F80M); ITC, CDK2 Phe80Met, no cyclin", "value": "−19.1 ± 1.1", "unit": "cal/mol/K"},
      {"measurement": "ΔG", "setting": "CDK2 Phe80Met (F80M); ITC, CDK2 Phe80Met, no cyclin, ΔG = ΔH − TΔS", "value": "17.5 ± 0.6", "unit": "kcal/mol"}
    ]},
    {"compound": "Cc1ncc(-c2ccnc(Nc3ccc(S(C)(=O)=O)cc3)n2)n1C(C)C", "note": "[AZD5438]", "values": [
      {"measurement": "difference in affinity between CDK2 and CDK1", "setting": "CDK2 and CDK1", "value": "~ 170 X"}
    ]}
  ]
}
